How the values were obtained:
[1] = Ratio of GI50 for antiproliferative activity against human hTERT-BJ cells incubated for 48 hrs by SRB assay to GI50 for antiproliferative activity against human T47D cells incubated for 48 hrs by SRB assay; format: toxicity, cell-based; details: hTERT-BJ cells versus T47D cells, read-out: RatioGI50
Summary of the method: (§1)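 Selectivity is GI50 in the nontumor BJ-hTERT fibroblasts divided by GI50 in each tumor line. All values come from the same 48 h SRB assay, with 0.01−100 μM serial dilutions.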

SW1573 [2] = assay: Antiproliferative activity against human SW1573 cells over-expressing P-gp incubated for 48 hrs in presence of P-gp and CYP3A4/5 inhibitor verapamil by SRB assay; format: functional; details: SW1573, 48 h
Summary of the method: (§2)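 Wild-type SW1573 (2500 cells/well) and P-gp-overexpressing SW1573/Pgp (5000 cells/well) in RPMI 1640 with 5% FBS. Seeded 24 h, then exposed 48 h to serial dilutions (0.01−100 μM) with or without 10 μM verapamil (final) in the medium. Paclitaxel and vinblastine were reference drugs. SRB read at 530/620 nm. GI50 by NCI formulas, mean of at least two independent experiments ± SD.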

HeLa = assay: Antiproliferative activity against human HeLa cells incubated for 48 hrs by SRB assay; format: functional
Summary of the method: (§3)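 Cells kept in RPMI 1640 with 5% FBS and 2 mM L-glutamine at 37 °C under 5% CO2. Seeded at 2500 (A549, HBL-100, HeLa, SW1573) or 5000 (T-47D, WiDr, BJ-hTERT) cells/well and left 24 h. Compounds added as serial dilutions (0.01−100 μM) for 48 h. SRB staining read at 530 and 620 nm. GI50 calculated by NCI formulas. Mean of at least two independent experiments ± SD.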

[3] = Ratio of GI50 for antiproliferative activity against human hTERT-BJ cells incubated for 48 hrs by SRB assay to GI50 for antiproliferative activity against human WiDr cells incubated for 48 hrs by SRB assay; format: toxicity, cell-based; details: hTERT-BJ cells versus WiDr cells, read-out: RatioGI50; summary of the method: as §1
T47D = assay: Antiproliferative activity against human T47D cells incubated for 48 hrs by SRB assay; format: functional; summary of the method: as §3
WiDr = assay: Antiproliferative activity against human WiDr cells incubated for 48 hrs by SRB assay; format: functional; summary of the method: as §3
A549 = assay: Antiproliferative activity against human A549 cells incubated for 48 hrs by SRB assay; format: functional; details: A549, 48 h; summary of the method: as §3
[4] = Ratio of GI50 for antiproliferative activity against human hTERT-BJ cells incubated for 48 hrs by SRB assay to GI50 for antiproliferative activity against human HBL100 cells incubated for 48 hrs by SRB assay; summary of the method: as §1
[5] = Ratio of GI50 for antiproliferative activity against human hTERT-BJ cells incubated for 48 hrs by SRB assay to GI50 for antiproliferative activity against human A549 cells incubated for 48 hrs by SRB assay; summary of the method: as §1
SW1573 [6] = assay: Antiproliferative activity against human SW1573 cells incubated for 48 hrs in presence of P-gp and CYP3A4/5 inhibitor verapamil by SRB assay; format: functional; details: SW1573, 48 h; summary of the method: as §2
SW1573 [7] = assay: (§4) Resistance factor, ratio of GI50 for Antiproliferative activity against human SW1573 cells over-expressing P-gp incubated for 48 hrs in absence of P-gp and CYP3A4/5 inhibitor verapamil by SRB assay to GI50 for antiproliferative activity against human SW1573 cells incubated for 48 hrs in absence of P-gp and CYP3A4/5 inhibitor verapamil by SRB assay; format: functional
Summary of the method: (§5)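 Resistance factor is GI50 in SW1573/Pgp divided by GI50 in wild-type SW1573. Both come from 48 h SRB assays, run with 10 μM verapamil (final) or without it.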

SW1573 [8] = assay: Antiproliferative activity against human SW1573 cells incubated for 48 hrs by SRB assay; format: functional; details: SW1573, 48 h; summary of the method: as §3
SW1573 [9] = assay: Antiproliferative activity against human SW1573 cells over-expressing P-gp incubated for 48 hrs in absence of P-gp and CYP3A4/5 inhibitor verapamil by SRB assay; format: functional; details: SW1573, 48 h; summary of the method: as §2
[10] = Ratio of GI50 for antiproliferative activity against human hTERT-BJ cells incubated for 48 hrs by SRB assay to GI50 for antiproliferative activity against human HeLa cells incubated for 48 hrs by SRB assay; format: toxicity, cell-based; details: hTERT-BJ cells versus HeLa cells, read-out: RatioGI50; summary of the method: as §1
[11] = Ratio of GI50 for antiproliferative activity against human hTERT-BJ cells incubated for 48 hrs by SRB assay to GI50 for antiproliferative activity against human SW1573 cells incubated for 48 hrs by SRB assay; format: toxicity, cell-based; details: hTERT-BJ cells versus SW1573 cells, read-out: RatioGI50; summary of the method: as §1
SW1573 [12] = assay: Antiproliferative activity against human SW1573 cells incubated for 48 hrs in absence of P-gp and CYP3A4/5 inhibitor verapamil by SRB assay; format: functional; details: SW1573, 48 h; summary of the method: as §2
[13] = Antiproliferative activity against human hTERT-BJ cells incubated for 48 hrs by SRB assay; format: cell-based; summary of the method: as §3
HBL-100 = assay: Antiproliferative activity against human HBL100 cells incubated for 48 hrs by SRB assay; format: functional; details: HBL-100, 48 h; summary of the method: as §3
SW1573 [14] = assay: as §4, with “presence” for “absence”; format: functional; summary of the method: as §5

SMILES | selectivity ratio at 48 h [1] | GI50 (SW1573 [2]) | GI50 (HeLa) | selectivity ratio at 48 h [3] | GI50 (T47D) | GI50 (WiDr) | GI50 (A549) | RatioGI50 [4] | RatioGI50 [5] | GI50 (SW1573 [6]) | RatioGI50 (SW1573 [7]) | GI50 (SW1573 [8]) | GI50 (SW1573 [9]) | selectivity ratio at 48 h [10] | selectivity ratio at 48 h [11] | GI50 (SW1573 [12]) | GI50 at 48 h [13] | GI50 (HBL-100) | RatioGI50 (SW1573 [14])
CCO[C@@H]1O[C@@](C)([C@H]2CC(C)=C(C)C(=O)O2)[C@H]2CC[C@H]3[C@@H]4[C@@H](O)C=C5[C@@H](O)C=CC(=O)[C@]5(C)[C@H]4CC[C@]123 | 2 to 10 | 1.7 µM | 2.5 µM | 2 to 10 | 4.7 µM | 6.1 µM | 2.8 µM | 2 - 10 | 2 - 10 | 3.9 µM | 1.1 | 2.4 µM | 2.3 µM | 2 to 10 | 2 to 10 | 2.1 µM | > 10 µM | 3.2 µM | 0.4
C[C@]12C(=O)C=CC=C1[C@H](O)[C@H]1O[C@]3([C@@H]4C[C@]5(C)C(=O)O[C@H]4C[C@@]5(C)O)CC[C@@]4(O3)[C@H]1[C@@H]2CC[C@]4(C)O | – | 2.7 µM | 3.3 µM | – | 6.4 µM | > 10 µM | > 10 µM | – | – | 5.5 µM | 1.1 | 4.4 µM | 4.5 µM | – | – | 4.1 µM | 5.3 µM | > 10 µM | 0.5
C[C@]12C(=O)C=CCC1=C[C@H]1O[C@]3([C@@H]4C[C@]5(C)C(=O)O[C@H]4C[C@@]5(C)O)CC[C@@]4(O3)[C@H]1[C@@H]2CC[C@]4(C)O | 2 to 10 | – | > 10 µM | 2 to 10 | > 10 µM | > 10 µM | > 10 µM | 2 - 10 | 2 - 10 | – | – | > 10 µM | – | 2 to 10 | 2 to 10 | – | > 10 µM | > 10 µM | –
C[C@]1(O)CC[C@H]2[C@H]3[C@H](O[C@]4([C@@H]5C[C@]6(C)C(=O)O[C@H]5C[C@@]6(C)O)CC[C@@]31O4)[C@@H](O)[C@]13O[C@H]1C=CC(=O)[C@]23C | 2 to 10 | – | > 10 µM | 2 to 10 | > 10 µM | > 10 µM | > 10 µM | – | – | – | – | > 10 µM | – | 2 to 10 | 2 to 10 | – | – | > 10 µM | –
CC1=C(C)C(=O)O[C@@H]([C@]2(C)OC(O)[C@@]34CC[C@H]5[C@@H](CC=C6CC=CC(=O)[C@@]65C)[C@](O)(CC[C@H]23)O4)C1 (stereo not given in full) | 2 to 10 | – | > 100 µM | 2 to 10 | > 10 µM | > 10 µM | > 10 µM | – | – | – | – | > 10 µM | – | 2 to 10 | 2 to 10 | – | – | > 10 µM | –
CC1=C(C)C(=O)O[C@@H]([C@]2(C)OC(O)[C@]34CC[C@H]5[C@@H]([C@H](O)C=C6CC=CC(=O)[C@@]65C)[C@@H]3CC[C@H]24)C1 (stereo not given in full) | 2 to 10 | – | > 10 µM | 2 to 10 | > 10 µM | > 10 µM | > 10 µM | – | – | – | – | > 10 µM | – | 2 to 10 | 2 to 10 | – | – | > 10 µM | –
CC1=C(C)C(=O)O[C@@H]([C@](C)(O)[C@H]2CC[C@H]3[C@@H]4[C@@H](O)C=C5[C@@H](O)C=CC(=O)[C@]5(C)[C@H]4CC[C@]23CO)C1 | 2 to 10 | – | > 10 µM | 2 to 10 | > 10 µM | > 10 µM | > 10 µM | – | – | – | – | > 10 µM | – | 2 to 10 | 2 to 10 | – | – | > 10 µM | –
CC1=C(CO)C(=O)O[C@@H]([C@]2(C)OC(O)[C@@]34CC[C@H]5[C@@H](CC=C6CC=CC(=O)[C@@]65C)[C@](O)(CC[C@H]23)O4)C1 (stereo not given in full) | 2 to 10 | – | > 10 µM | 2 to 10 | > 10 µM | > 10 µM | > 10 µM | – | – | – | – | > 10 µM | – | 2 to 10 | 2 to 10 | – | – | > 10 µM | –
C[C@]12C(=O)CC=CC1=C[C@H]1O[C@]3([C@@H]4C[C@]5(C)C(=O)O[C@H]4C[C@@]5(C)O)CC[C@@]4(O3)[C@H]1[C@@H]2CC[C@]4(C)O | 2 to 10 | – | > 10 µM | 2 to 10 | > 10 µM | > 10 µM | > 10 µM | – | – | – | – | > 10 µM | – | 2 to 10 | 2 to 10 | – | – | > 10 µM | –
CC1=C(C)C(=O)O[C@@H]([C@]2(C)OC(O)[C@]34CC[C@H]5[C@@H]([C@H](O)C=C6C=CCC(=O)[C@@]65C)[C@@H]3CC[C@H]24)C1 (stereo not given in full) | 2 to 10 | – | > 10 µM | 2 to 10 | > 10 µM | > 10 µM | > 10 µM | – | – | – | – | > 10 µM | – | 2 to 10 | 2 to 10 | – | – | > 10 µM | –
CC1=C(C)C(=O)O[C@@H]([C@]2(C)OC(O)[C@]34CC[C@H]5[C@@H]([C@@H](O)C=C6[C@@H](O)C=CC(=O)[C@@]65C)[C@@H]3CC[C@H]24)C1 (mixture of isomers) | 2 to 10 | – | > 10 µM | 2 to 10 | > 10 µM | > 10 µM | > 10 µM | 2 - 10 | 2 - 10 | – | – | > 10 µM | – | 2 to 10 | 2 to 10 | – | > 10 µM | > 10 µM | –
CC(=O)O[C@H]1C(=O)[C@@]2(C)[C@H]([C@H](OC(=O)c3ccccc3)[C@]3(O)C[C@H](OC(=O)[C@H](O)[C@@H](NC(=O)c4ccccc4)c4ccccc4)C(C)=C1C3(C)C)[C@]1(OC(C)=O)CO[C@@H]1C[C@@H]2O [PACLITAXEL] | – | 0.0042 µM | – | – | – | – | – | – | – | 0.0016 µM | 128 | – | 0.196 µM | – | – | 0.0015 µM | – | – | 2.6
CC[C@]1(O)C[C@@H]2CN(CCc3c([nH]c4ccccc34)[C@@](C(=O)OC)(c3cc4c(cc3OC)N(C)[C@H]3[C@@](O)(C(=O)OC)[C@H](OC(C)=O)[C@]5(CC)C=CCN6CC[C@]43[C@@H]65)C2)C1 [VINBLASTINE] | – | 0.001 µM | – | – | – | – | – | – | – | 0.0008 µM | 2388 | – | 2.05 µM | – | – | 0.0009 µM | – | – | 1.3
